These results are taken from ChEMBL document CHEMBL4513216, “Probing the Open Global Health Chemical Diversity Library for Multistage-Active Starting Points for Next-Generation Antimalarials” (ACS Infect Dis, 2020).

The nature of the data set: Toxicity liver stage against HepG2, at 10uM. In kind it is cell-based. To be noted: human, HepG2-A16-CD81EGFP cells; read-out: INHIBITION
Also on record: test concentration 10 uM, cell line HepG2-A16-CD81EGFP. In short, it runs like this: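 Uninfected HepG2-A16-CD81EGFP cells, 3 × 10^3 per well, 1536-well, plated on prespotted compound at 10 μM final, parasite-free screening media added to match infected plates; puromycin 10 μM positive, DMSO 0.5% negative; run in parallel with 48 h PbLuc assay at 37 °C, 5% CO2; viability by CellTiter-Glo luminescence, normalized to controls.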

Turning to `CC(C)OCc1ncn2c1CN(Cc1ccc(F)cc1)CCC2`, the cytotoxicity at 10 µM is 1.39%. In the case of `COC(=O)c1occc1Cn1cc(Br)cn1`, the cytotoxicity at 10 µM is -5.63%. Then `COc1c(C)cnc(CN2CCCC2Cn2nc(C)nc2C)c1C` (centres undefined), with -3.21%; and `CCSc1ccc(C(C)NC(=O)CNS(C)(=O)=O)cc1` (centres undefined), with 10.4%; and `COC1COC2(CCN(C(=O)c3cscn3)CC2)C1` (centres undefined), with 6.13%. Then `CN(Cc1cn2c(n1)CN(C(=O)N(C)C)CC2)Cc1ccco1`, with 4.44%; and `Cc1ccc(-n2nc(C)c3c2NC(=O)CC3c2cnc(N)s2)cc1` (centres undefined), with 5.56%; and `CN1C(=O)CCCC12CCCN(C(=O)c1ccc3c(c1)OCO3)C2` (centres undefined), with 0.758%. As for `COc1ccc(CNC(=O)Nc2cccnc2N2CCCC2)cc1O`, the cytotoxicity at 10 µM was -10.7%.

Regarding `O=c1[nH]c(C2CCOC2)nc2ccc(Br)cc12` (centres undefined), the cytotoxicity at 10 µM turned out to be 7.85%. Then `CC(C(=O)NCCc1ccc2c(c1)OCCO2)n1cncn1` (centres undefined), with 6.89%; and `CCOC(=O)[C@H]1[C@@H](O)C(=O)N(C)C12CCN(C(=O)OCC)CC2`, with -7.83%; and `Cc1nn(C)c(C)c1NC(=O)CNc1ccc(F)c(C(F)(F)F)c1`, with 0.0371%. For the compound `CN(C)S(=O)(=O)CCCOc1cccc(-n2ccnc2)c1`, the cytotoxicity at 10 µM was 14%. Regarding `O=C(NCCNS(=O)(=O)c1cc(F)cc(F)c1)c1ccoc1`, the cytotoxicity at 10 µM is -1.33%. Then `O=C(NCCCn1nc2ccccn2c1=O)NCC(C1CC1)C1CC1`, with 6.01%. Then `COCCN(CCOC)C(=O)c1sc(C)nc1C`, with 2.16%; and `Cc1sc2nc(C(F)(F)F)nc(N3CCN(C)CC3)c2c1C`, with -3.47%. In the case of `Cc1cccc(C(=O)N2CCCN(Cc3cscn3)CC2)c1` it was -18.1%; in that of `CNc1ccccc1C(=O)N(C)CCc1ccccc1`, -1.76%. Turning to `N#Cc1cc(C(F)(F)F)ccc1NCC1CCS(=O)(=O)CC1`, the cytotoxicity at 10 µM came out at 10.2%. As to `CCNc1ncc(C(=O)NC(CCN(C)C)c2ccccc2)cn1` (centres undefined), the cytotoxicity at 10 µM is 4.8%. As to `CC(=O)c1c(F)cccc1NCC(O)C1CC1` (centres undefined), the cytotoxicity at 10 µM amounted to 13.4%. Then `Cc1nc2ccccn2c1CN1C[C@@H](CN(C)C)[C@@H](CO)C1`, with 0.743%; and `Cc1cnc(C(=O)N2CCCC(Cn3cc(CC(C)C)nn3)C2)cn1` (centres undefined), with 1.33%. For the compound `NC(=O)c1c(SCCN2CCOCC2)sc2c(O)cc(=O)[nH]c12`, the cytotoxicity at 10 µM was found to be 1.17%. In the case of `O=C(NCc1ccco1)C1CCCN1Cc1nc(-c2ccco2)no1` (centres undefined) it was -6.46%; in that of `CC(=O)N(C)Cc1cncc(C2CCCN2C2CCOCC2)n1` (centres undefined), -5.34%. Take `COc1ncccc1CN1C[C@@H]2COC[C@]2(COc2ccccn2)C1`: the cytotoxicity at 10 µM was -3.87%. In the case of `CCc1ccc(S(=O)(=O)N2CCN(CCn3ccnc3)CC2)cc1` it was -8.81%; in that of `Cc1cnc(NC(C)Cc2cnccn2)nc1N(C)C` (centres undefined), 0.342%; in that of `CS(=O)(=O)Cc1nc(CN2CCOc3ccccc3C2)cs1`, 5.81%. Then `CSCc1cccc(S(=O)(=O)N2CCCCCC2)c1`, with 6.91%; and `CCCOc1cccc(OCc2ccon2)c1`, with -4.9%; and `CC(Nc1ccc(C(F)(F)F)cc1C#N)c1cccc(S(N)(=O)=O)c1` (centres undefined), with -3.09%. On to `CC[C@@H]1N(Cc2ccncc2)CCC[C@]12CCC(=O)N2CCOC`, for which the cytotoxicity at 10 µM stood at 11.5%. In the case of `CC1CCCN(Cc2ccnc(-c3cccnc3)n2)C1` (centres undefined) it was -6.57%.

Turning to `c1nc(-c2nc(C3CCOC3)no2)cs1` (centres undefined), the cytotoxicity at 10 µM was 6.18%. Then `CC(Cn1ccnc1)NC(=O)C1(c2ccc(F)cc2)CCCC1` (centres undefined), with -9.98%; and `Cc1nnc(SCC(=O)c2cc3c(cc2Cl)NC(=O)C3)o1`, with -5.28%. As to `c1cncc(CN2Cc3nccn3CC(Cn3cccn3)C2)c1` (centres undefined), the cytotoxicity at 10 µM is -102%. In the case of `FC(F)(F)c1ccnc(N2CCCCCC2)c1` it was 3.02%; in that of `O=c1c(=CS(=O)(=O)Nc2ccccc2)[nH]c(=O)n2cccc12`, 0.458%; in that of `CC(C)c1nc(C2CCCN2CCc2ccccn2)no1` (centres undefined), 3.38%. On to `O=C1CCC2(CCN(c3ncc(F)cn3)CC2)N1CCN1CCCC1`, for which the cytotoxicity at 10 µM is 10.5%.

Take `C[S+]([O-])CCNC(=O)N1CCN(c2cc(F)ccc2F)CC1` (centres undefined): the cytotoxicity at 10 µM was -13.4%. In the case of `Cc1ccc(C(=O)N(C)Cc2nccn2CC(F)(F)F)cn1`, the cytotoxicity at 10 µM stood at 2.52%. Then `Cc1ccc(CN(Cc2ccccn2)C(=O)[C@H]2CC[C@@H](N)C2)s1`, with -0.327%; and `Cc1cc2cc(CNC(=O)c3cnn4c3OCCC4)ccc2[nH]1`, with 6.59%; and `Cn1cccc1C(=O)N[C@@H]1CN(Cc2ccsc2)[C@@H]2COC[C@@H]21`, with 9.9%. In the case of `Cc1c(NC(=O)N(C)CCO)cccc1OC1CCCC1` it was -0.172%. For `CCc1nc(C)c(C(=O)NCC2COc3cc(OC)ccc3C2)o1` (centres undefined), the cytotoxicity at 10 µM came out at 54.6%. Turning to `Cc1ncc(CN(C)CC2CCCN2c2cccnn2)s1` (centres undefined), the cytotoxicity at 10 µM was found to be 4.19%. In the case of `CS(=O)(=O)N1CCO[C@@H]2CCN(C(=O)c3cccs3)CC[C@H]21` it was -2.35%; in that of `COc1ccc2[nH]cc(C(=O)N3CC[C@H](CO)[C@@H](O)C3)c(=O)c2c1`, 1.26%; in that of `Cc1cccc(OCCC(=O)N(C)CCNS(C)(=O)=O)c1C`, 3.35%.

Take `COc1ccc(Br)cc1CN(C)C(C)c1nc(C(C)C)no1` (centres undefined): the cytotoxicity at 10 µM came to 4.43%.

Turning to `c1ccc(CNc2ncc(CN3CCCN4CCC[C@H]4C3)cn2)cc1`, the cytotoxicity at 10 µM was -9.53%. Turning to `COc1ccc(S(=O)(=O)NCCCc2nnc3nc(C)cc(C)n23)cc1`, the cytotoxicity at 10 µM was found to be 5.05%. Then `O=C(NC1CC1)C(c1ccccc1)N1CCn2c(nnc2C2CC2)C1` (centres undefined), with -6.22%; and `CC1CN(C)CCN1C(=O)NCCCn1ccnc1` (centres undefined), with -45.5%. In the case of `COc1cccc(CC(=O)N2CCC(O)(C(F)(F)F)C2)c1` (centres undefined) it was 1.16%; in that of `CC1Cc2ccccc2N1Cc1occc1C(=O)NCC(=O)N(C)C` (centres undefined), 8.13%; in that of `CNc1snc(C)c1C(=O)N1CCCC(n2ccnc2C)C1` (centres undefined), -14.1%. In the case of `COc1ccc(F)cc1CN1CCN(Cc2nccn2C)C(C)C1` (centres undefined) it was 2.01%; in that of `Cc1cccc(CNc2n[nH]c(C)n2)c1`, -4.09%; in that of `COCc1nc(N2CCC(CCO)CC2)c2cnn(C)c2n1`, 1.22%.

Regarding `COc1cccc(N2CCN(C(=O)c3noc4c3CCCCC4)CC2)c1`, the cytotoxicity at 10 µM is 9.4%. In the case of `O=C(c1ccco1)N1C[C@@H]2OCCN(c3ncccn3)[C@@H]2C1` it was 6.4%. In the case of `COC(=O)CNC(=O)c1cn(Cc2ccccc2F)nn1` it was 4.98%; in that of `CCC(C)n1cnc(S(=O)(=O)N(C)C)c1` (centres undefined), -7.07%; in that of `CCOc1nnc(CN2CCCC(c3nc4ccccc4[nH]3)C2)s1` (centres undefined), 14.6%.

On to `CN(C)c1nc2n(c(=O)n1)CCN2C(=O)Nc1ccc(Cl)c(Cl)c1`, for which the cytotoxicity at 10 µM is 9.76%.

In the case of `CC(C)c1nccn1C1CCCN(C(=O)c2ccc3c(c2)OCO3)C1` (centres undefined), the cytotoxicity at 10 µM worked out at 4.28%. Regarding `CC(C)(C)NC(=O)CNC(=O)CCc1ccccc1Br`, the cytotoxicity at 10 µM was determined as 3.09%. Then `Cc1cc2c(cc1C)C(NCc1nnc3n1CCCCC3)CCCO2` (centres undefined), with 0.873%; and `Cc1ncsc1C(=O)Nc1cccc(OCC(F)F)n1`, with -1.4%; and `Cn1ccc2cc(C(=O)NC3CCOC(C)(C)C3)ccc21` (centres undefined), with 1.67%. Then `CC(C)c1nc2n(n1)CC(NCc1nnc(C(C)C)o1)CC2` (centres undefined), with -4.13%; and `CC(C)C1CN(S(=O)(=O)c2cccc(C#N)c2)CCS1` (centres undefined), with 1.06%; and `O=C(Cc1ccc(F)cc1)NS(=O)(=O)c1ccc(F)c(F)c1`, with -9.07%. In the case of `CC(Cn1cc(Br)cn1)C(=O)Nc1ccc(C(N)=O)cc1` (centres undefined) it was -0.609%; in that of `COc1ccccc1OCCC(=O)NC1CCc2nc(C)cn2C1` (centres undefined), -7.05%; in that of `CN1C(=O)CCCC12CCCN(C(=O)c1cccc(C(F)(F)F)c1)C2` (centres undefined), 4.65%. Consider `Cc1cnn(CCNCc2ccc(F)cc2Cl)c1`, for which the cytotoxicity at 10 µM was -5.16%. Then `CCOC(=O)CNC(=O)NCc1cccn1Cc1ccc(F)cc1`, with 11.6%; and `Cc1csc(CCNC(=O)Nc2cc(C(F)(F)F)c[nH]c2=O)n1`, with 8.13%; and `CCC(CO)N(C/C(C)=C/c1ccco1)Cc1ccsc1` (centres undefined), with 1.12%. Then `Cc1nn(CC(F)F)c2c1c(C(F)F)cc(=O)n2CC(=O)O`, with 2.84%; and `CC(C)c1cncnc1-c1cc(F)cc2c1OC(CN)C2` (centres undefined), with -4.02%; and `CCc1nc(C2CCCN2C(=O)c2ncoc2CC)no1` (centres undefined), with -12.8%. Then `Cc1ccc([C@H]2CN(CCO)C[C@@H]2NC(=O)CN2CCCCC2=O)o1`, with 2.1%; and `CCc1c(O)nc2nc(N3CCCC3)nn2c1C`, with 10%. As to `CSCCC(NC(=O)c1ccco1)C(=O)N(C)Cc1ccsc1` (centres undefined), the cytotoxicity at 10 µM is -0.0681%.

Consider `O=C1C(NCc2ccc3c(c2)CCO3)CCN1Cc1ccccc1` (centres undefined), for which the cytotoxicity at 10 µM was found to be 6.39%. In the case of `CCS(=O)(=O)CCN1CCC(N(C)Cc2noc(C(C)C)n2)C1` (centres undefined) it was -5.55%. Regarding `CCc1ccsc1CNC(=O)CNC(=O)C(C)(C)C`, the cytotoxicity at 10 µM is -4.08%. In the case of `CSCC(=O)N1CCC2(CC1)c1ccccc1CC2O` (centres undefined) it was -19.8%.

As for `c1ccn2c(C3CCCN3Cc3nc(C4CC4)no3)nnc2c1` (centres undefined), the cytotoxicity at 10 µM was -2.59%.
